Laboratory results published in publication PMC5035790 (Annals of Oncology, 2016).

Legend:
p110α = settings: read-out: IC50 p110α; cited from earlier work
advanced solid tumors = assay: Tumor response by investigator, modified RECIST version 1.1; format: in vivo, human
Method in brief: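 Solid-tumour patients (dose-escalation cohorts 0.1–1.2 mg/kg, expansion at 0.8 mg/kg) received a 1-h IV infusion on days 1, 8 and 15 of 28-day cycles until progression. Response was by investigator assessment using modified RECIST 1.1. PTEN loss by IHC was defined as 0% tumour cells staining, low as 1% to <5%, and positive as ≥5%.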

non-Hodgkin's lymphoma = assay: Tumor response by International Working Group response criteria for lymphoma; format: in vivo, human; settings: follicular lymphoma (FL), six patients
Method in brief: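 NHL expansion cohort (follicular lymphoma and DLBCL) received 0.8 mg/kg as a 1-h IV infusion on days 1, 8 and 15 of each 28-day cycle, continued until progression or unfavourable risk:benefit. Response was judged by investigator assessment using International Working Group lymphoma criteria.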

[1] = Blood pressure monitoring after infusion; format: in vivo, human
plasma glucose = assay: Plasma glucose and insulin pharmacodynamics; format: in vivo, human; settings: 33 of 51; blood glucose >200 mg/dl
p110γ = settings: read-out: IC50 p110γ; cited from earlier work

COc1c(OCCCN2CCOCC2)ccc2c1N=C(NC(=O)c1cnc(N)nc1)N1CCN=C21 [copanlisib, Copanlisib]
IC50 (p110α): 0.5 nM | tumor reduction (advanced solid tumors; 1 patient with endometrial carcinoma, 0.4 mg/kg cohort, stable disease): > 25% | objective response or stable disease for >4 cycles (advanced solid tumors; 10 patients without complete PTEN loss): none | partial response (PR) (advanced solid tumors; 48 patients with solid tumors, 2 patients, 1 confirmed, 1 unconfirmed): 4% | complete response (CR) (advanced solid tumors; 48 patients with solid tumors, one patient): 2% | disease progression by clinical judgment (advanced solid tumors; 48 patients with solid tumors, seven patients): 15% | patients with stable disease ≥6 cycles (advanced solid tumors; of the 15 patients with stable disease): 6 patients | cycles until CR (advanced solid tumors; patient with endometrial carcinoma, PIK3CA and PTEN mutations, complete PTEN loss, 0.8 mg/kg): 10 cycles | overall response rate (advanced solid tumors; patients with solid tumors): 6% | CR, PR, or stable disease lasting ≥6 cycles (advanced solid tumors; solid tumors at MTD with complete PTEN loss, 3 of 7): 43% | CR, PR, or stable disease (advanced solid tumors; solid tumors at MTD without PTEN loss, seven patients): none | response rate (non-Hodgkin's lymphoma): 100% | time of peak of post-infusion increase in blood pressure ([1]; in vivo): 1 to 2 h | time to resolution of post-infusion increase in blood pressure ([1]; post-infusion): ≤ 24 h | non-diabetic patients receiving at least 1 dose of short-acting insulin (plasma glucose): 65% | IC50 (p110γ): 6.4 nM
